The record followed here is ChEMBL document CHEMBL1123959, “Orally active hydroxamic acid inhibitors of leukotriene biosynthesis” (J Med Chem, 1988).

pIC50: −log10 of the molar value.

As a reminder, the ED50 is the dose that gives a 50% effect, or the effect in half of the subjects. A higher ED50 goes with weaker potency. A word on the pIC50: it is −log10 of the IC50, conventionally taken in molar units. Lower therefore signals a high IC50. As usually defined, the inhibition in vivo is the change of the read-out against control, counted positive when it falls.

The subject of experiment [1] is Rattus norvegicus. As to the kind of experiment: Plasma concentration after 1 hr of peroral administration at 100 mg/kg was determined in rats. It counts as functional, organism-based. The arrangement: dose 100 mg/kg. In short, it runs like this:
(§1)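 Rats received 100 mg/kg orally by gavage. Blood was drawn from a lateral tail vein at the set times, and plasma was separated by centrifugation. Proteins were precipitated with methanol, and compound was quantified by HPLC with UV detection at its absorbance maximum. Values are the average of two determinations ± range.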

For experiment [2], the species on record is Rattus norvegicus. As to the kind of experiment: Effective dosage to inhibit leukotriene biosynthesis in rat peritoneal anaphylaxis model. It is filed as functional. Summed up: (§2)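 Rats were primed ip with rabbit antibody to bovine serum albumin and challenged ip with BSA 3 h later. Inhibitors were given orally by gavage 1 h before challenge. Rats were killed 15 min after challenge, and peritoneal fluid leukotrienes were measured by radioimmunoassay. ED50 is given with 95% confidence limits. Percent inhibition at a fixed dose is the mean ± SEM (n = 8).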

For experiment [3], the system named is Rattus norvegicus. As to the kind of experiment: Plasma concentration after 6 hr of peroral administration at 100 mg/kg was determined in rats. It is filed as functional, organism-based. The arrangement: dose 100 mg/kg. In short, it runs like this:
as §1

In experiment [4] the target is T1, Polyunsaturated fatty acid 5-lipoxygenase (Rattus norvegicus, UniProt P12527).
T1 sequence (P12527 whole entry): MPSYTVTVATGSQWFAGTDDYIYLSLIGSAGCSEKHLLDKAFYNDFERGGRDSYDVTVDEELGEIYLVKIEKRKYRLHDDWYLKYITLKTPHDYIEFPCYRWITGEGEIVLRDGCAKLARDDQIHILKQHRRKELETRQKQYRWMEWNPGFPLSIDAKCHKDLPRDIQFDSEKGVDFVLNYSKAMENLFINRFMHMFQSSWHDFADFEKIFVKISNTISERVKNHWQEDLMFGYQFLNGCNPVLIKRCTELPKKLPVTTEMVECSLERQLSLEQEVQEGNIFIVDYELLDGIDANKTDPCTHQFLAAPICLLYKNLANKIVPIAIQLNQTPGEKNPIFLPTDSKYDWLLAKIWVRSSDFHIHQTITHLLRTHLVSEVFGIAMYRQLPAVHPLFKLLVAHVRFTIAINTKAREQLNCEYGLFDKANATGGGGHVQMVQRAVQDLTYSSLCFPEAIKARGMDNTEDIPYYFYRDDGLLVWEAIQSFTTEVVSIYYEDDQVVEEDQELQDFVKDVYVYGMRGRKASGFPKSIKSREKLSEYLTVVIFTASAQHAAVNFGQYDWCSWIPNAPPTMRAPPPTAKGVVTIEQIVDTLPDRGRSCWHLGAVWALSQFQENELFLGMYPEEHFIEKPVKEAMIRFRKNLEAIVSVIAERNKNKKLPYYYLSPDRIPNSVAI
Description: In vitro inhibition of 5-lipoxygenase in RBL-1 cells. It is filed as cell-based. Summed up: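 The enzyme was 5-lipoxygenase in the 2000g supernatant of RBL-1 cell homogenate. IC50 is reported with 95% confidence limits.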

The test system of experiment [5] is Rattus norvegicus. As to the kind of experiment: Plasma concentration after 3h of peroral administration at 100 mg/kg was determined in rats. It counts as functional, organism-based. Further details: dose 100 mg/kg. Summed up:
as §1

Experiment [6] deals with Rattus norvegicus. As to the kind of experiment: Percentage inhibition of leukotriene biosynthesis in rat peritoneal anaphylaxis model at 100 mg/kg. It counts as functional. In short, it runs like this:
as §2

Take `CC(=O)N(O)C(C)c1ccc(OCc2ccccc2)cc1` (stereo not drawn): the Plasma concentration in experiment [1] stood at 110 µM; in experiment [3] it was 95 µM; in experiment [5] it was 140 µM. This molecule yielded an ED50 in experiment [2] of 8 mg/kg. The molecule further gave a pIC50 in experiment [4] of 6.43.

In the case of `CC(C)Cc1ccc(C(C)C(=O)N(C)O)cc1` (stereo not drawn), the Plasma concentration in experiment [1], in experiment [3] and in experiment [5] was less than 9 µM in each case. Besides, 100 mg/kg produced 65% inhibition in vivo in experiment [6]. In experiment [4], this molecule had a pIC50 of 6.54.

`CCCCOc1ccc(C(C)N(O)C(C)=O)cc1` (stereo not drawn): the figures for the Plasma concentration in experiment [1], in experiment [3] and in experiment [5] were 92 µM, 13 µM and 71 µM, respectively. This molecule showed an ED50 in experiment [2] of 17 mg/kg. In experiment [4], this molecule gave a pIC50 of 6.10.

As to `CC(C(=O)N(C)O)c1ccc(OCc2ccccc2)cc1` (stereo not drawn), the Plasma concentration in experiment [1] stood at 8 µM; in experiment [3], 3.8 µM; in experiment [5] it was 5.8 µM. The same molecule yielded an ED50 in experiment [2] of 40 mg/kg.

`CC(=O)N(O)C(C)c1ccc(CC(C)C)cc1` (stereo not drawn): the Plasma concentration in experiment [1] stood at 21 µM; in experiment [3] it was 5 µM; in experiment [5], 10 µM. This molecule also showed an ED50 in experiment [2] of 24 mg/kg. Moreover, the pIC50 in experiment [4] was 6.38.

For `CC(=O)N(O)C(C)c1ccc2ccccc2c1` (stereo not drawn), the Plasma concentration was 91 µM in experiment [1], 33 µM in experiment [3] and 26 µM in experiment [5]. The molecule further returned an ED50 in experiment [2] of 19 mg/kg. The same molecule had a pIC50 in experiment [4] of 6.27.

Turning to `CC(C(=O)N(C)O)c1ccc2ccccc2c1` (stereo not drawn), the Plasma concentration worked out at 37 µM in experiment [1], 1.4 µM in experiment [3] and 13 µM in experiment [5]. The pIC50 in experiment [4] is 6.23.

Regarding `CCCCOc1ccc(C(C)C(=O)N(C)O)cc1` (stereo not drawn), the values for the Plasma concentration in experiment [1], in experiment [3] and in experiment [5] were 58 µM, 3.2 µM and 7.3 µM, respectively. In experiment [6], this molecule displayed an inhibition in vivo at 100 mg/kg of 62%. Moreover, in experiment [4], the pIC50 was 6.11.
